CHRM4 PAM: positive allosteric modulators of human muscarinic M4 receptor. CHO-K1 hM4/Gqi5, Fluo-8 calcium fluorescence, ACh EC20; 0% = ACh EC20, 100% = maximal ACh. activation, % at 3 µM. AID 624126. P08173. hit rate 0.4% among 360,000;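 active = activation above its plate's cutoff, the mean activation of sample wells plus 3 SD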
CHRM5 PAM: positive allosteric modulators of human muscarinic M5 receptor | hit rate 0.3% among 360,000 | activation, % at 3 µM | AID 624038 | CHO-K1 hM5, Fluo-8 calcium, ACh EC20 PAM; 0% = ACh EC20, 100% = ACh EC100;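 active = activation above the run cutoff, the mean activation of all test compounds plus 3 SD, cut at about 18% in these data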
Target sequence (P08912 whole entry, looked up): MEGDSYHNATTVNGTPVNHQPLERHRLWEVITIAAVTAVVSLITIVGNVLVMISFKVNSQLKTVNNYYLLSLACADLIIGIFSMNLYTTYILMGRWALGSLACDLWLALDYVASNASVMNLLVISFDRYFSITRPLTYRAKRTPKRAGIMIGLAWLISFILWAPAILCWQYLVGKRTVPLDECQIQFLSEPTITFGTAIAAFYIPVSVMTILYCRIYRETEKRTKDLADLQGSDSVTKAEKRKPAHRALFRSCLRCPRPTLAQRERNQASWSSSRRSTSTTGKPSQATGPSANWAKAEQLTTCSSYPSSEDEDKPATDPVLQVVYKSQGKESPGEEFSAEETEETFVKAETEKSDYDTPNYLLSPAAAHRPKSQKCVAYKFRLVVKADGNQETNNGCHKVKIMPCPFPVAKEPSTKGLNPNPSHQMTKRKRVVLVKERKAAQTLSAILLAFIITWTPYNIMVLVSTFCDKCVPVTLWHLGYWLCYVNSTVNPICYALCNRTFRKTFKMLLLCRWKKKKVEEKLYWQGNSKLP
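system = human M5 receptor in CHO-K1 cells | compound = one concentration, 3 µM final (nominal) | schedule = Post-acetylcholine fluorescence recording 140 s | signal = Fluo-8 calcium dye fluorescence, kinetic read | benchmarks = low control EC20 acetylcholine (0%), high control EC100 acetylcholine (100%) | repeats = singlicate, one well per test compound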
M4 ag: agonists of human muscarinic M4 receptor (CHRM4). P08173. CHO-K1 hM4/Gqi5, Fluo-8 calcium fluorescence; vehicle 0%, full acetylcholine response 100%. activation, % at 3 µM. hit rate 0.14% among 360,000;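 active = activation above the run mean over all test wells plus 3 SD, cut at about 32% in these data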;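 note: peak over basal fluorescence ratio per well then scaled between controls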
M5 antag: CHRM5 antagonism in calcium assay; P08912; CHO-hM5 cells, Fluo-8 calcium fluorescence, ACh EC80; inhibition, % at 3 µM; hit rate 0.59% among 360,000;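 active = inhibition above a per-plate cutoff, the mean of that plate's test compounds plus 3 SD, cut at about 27% in these data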
CHRM5 agonist: agonists of human muscarinic M5 receptor (CHRM5) | AID 624037 | CHO-K1 hM5 cells, Fluo-8 calcium fluorescence; 0% DMSO wells, 100% maximal acetylcholine response | activation, % at 3 µM | hit rate 0.19% among 360,000 | P08912;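 active = activation above the run's mean over test compounds plus 3 SD, cut at about 23% in these data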;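 note: signal is peak over basal fluorescence ratio across the kinetic read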
M4 antag: CHRM4 antagonism in calcium assay; P08173; CHO-hM4 cells, ACh EC80, Fluo-8 calcium fluorescence; inhibition, % at 3 µM; hit rate 0.73% among 360,000;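 active = inhibition above its plate's cutoff, the mean inhibition of sample wells plus 3 SD, cut at about 27% in these data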
A number is an active result; . = inactive; + = active, no number. Most compounds without a hit are left out; they make up all but 1.9% or so of the library.

SMILES | CHRM4 PAM | CHRM5 PAM | M4 ag | M5 antag | CHRM5 agonist | M4 antag
O=[N+]([O-])c1cccc(COc2ccc(CN3CCCC3)cc2)c1 | . | . | . | . | . | 28
O=C(Nc1ccc(F)cc1)Nc1ccc(N2CCCC2)c(S(=O)(=O)Nc2ccccc2Cl)c1 | . | . | . | 28.7 | . | .
CC(CN(C)C)CN1c2ccccc2CCc2ccccc21 (stereo unspecified) | . | . | . | 99 | . | 87
CCCCC(CC)CN=C(N)NC(N)=NCCCCCCN=C(N)NC(N)=NCC(CC)CCCC (stereo unspecified) | . | . | 40 | . | . | 82
O=C1NC[C@H](CCCCN2C[C@H](Cc3ccc(O)cc3)N(Cc3ccccc3)C(=O)C2=O)N(CCc2ccccc2)C1=O | . | . | . | . | . | .
Cc1ncc(CSc2ccc(Cl)cc2)c(CO)c1O | . | . | . | . | . | .
Nc1ccn([C@@H]2O[C@H](C(=O)N3CCN(c4ccc(Cl)cn4)CC3)[C@@H](O)[C@H]2O)c(=O)n1 | . | . | . | . | . | .
O=C(Nc1cccc(C(F)(F)F)c1)Nc1ccc(N2CCCC2)c(S(=O)(=O)Nc2ccccc2Cl)c1 | . | . | . | 28 | . | .
O=C(NCC1CCN(Cc2ccccc2F)CC1)Nc1cc(F)ccc1F | . | . | . | . | . | .
Cc1cc(-c2csc(NC(=O)c3ccc(C#N)cc3)n2)c(C)n1Cc1ccco1 | 25 | . | . | . | . | .
O=c1ccc2c(-c3ccccc3)c3ccc(O)cc3oc-2c1 | . | . | + | 85.7 | 797.0 | 85.7
Cn1c(SCc2nc3ccccc3[nH]2)nnc1-c1cnccn1 | . | 18.5 | . | . | . | .
COC(=O)c1c(-c2ccccc2)csc1N | . | . | . | . | . | .
O=C(c1ccccc1)C1CC=CCC1C(=O)c1ccccc1 (stereo unspecified) | . | . | . | . | . | .
c1ccc(CNC2CC3CCC2C3)cc1 (stereo unspecified) | . | . | . | . | . | .
CC(O)(C(=O)c1ccccc1)c1ccccc1 (stereo unspecified) | . | . | . | . | . | .
O=C1c2cc3c(cc2CCC1c1ccc2c(c1)OCO2)OCO3 (stereo unspecified) | . | . | . | . | . | .
O=C(COC(=O)c1ccccc1O)NCCc1c[nH]c2ccccc12 | . | . | . | . | . | .
CCNS(=O)(=O)c1ccc(CCC(=O)Nc2cc(Cl)ccc2Oc2ccccc2)cc1 | . | . | . | . | . | 27.6
COc1ccc(S(=O)(=O)NCCCn2ccnc2)cc1Cl | . | . | . | . | . | .
CCCC(=O)Nn1cnc2c(c1=O)C1(CCCCC1)Cc1ccccc1-2 | . | . | . | . | . | .
CCCCn1c(N)c(N(CCC(C)C)C(=O)CSc2nc3ccccc3n2C)c(=O)[nH]c1=O | . | 21 | . | . | . | .
c1ccc2c(c1)OCC(CNCC1COc3ccccc3O1)O2 (stereo unspecified) | . | . | . | . | . | .
CO/N=C/c1ccc(N2CCN(C(=O)c3cccc(C(F)(F)F)c3)CC2)c([N+](=O)[O-])c1 | . | . | . | . | . | 28
CCOC(=O)C1CCCN(CC(=O)Nc2cc(C)cc(C)c2)C1 (stereo unspecified) | . | . | . | . | . | .
SMILES | CHRM4 PAM | CHRM5 PAM | M4 ag | M5 antag | CHRM5 agonist | M4 antag
Cc1ccccc1NC(=O)CCC(=O)N/N=C/c1cccnc1 | . | . | . | . | . | .
CC1(C(=O)NCc2ccc(C(F)(F)F)cc2)CCN1Cc1ccccc1OC(F)F (stereo unspecified) | . | . | . | . | . | .
CC(=O)Nc1cccc(C(=O)OC(C)C(=O)NC(=O)NC2CCCCC2)c1 (stereo unspecified) | . | . | . | . | . | .
N=C1C=CC(=C(c2ccc(N)cc2)c2ccc(N)cc2)C=C1 | . | . | . | . | . | .
O=C(CNC1CCCCC1)N1CCc2ccccc2C1 | . | . | . | . | . | 30
Cc1cc(C)c2c(N)c(C(=O)NN)sc2n1 | . | . | . | . | . | .
CC(C)[C@H](NC(=O)[C@H]1N2C(=O)c3ccccc3C2SC1(C)C)C(=O)NCc1ccco1 (stereo partly specified) | . | . | . | . | . | .
CC(NC(=O)/C=C/c1ccccc1)c1ccccc1 (stereo unspecified) | . | . | . | . | 31 | .
O=C(NC1CCCC1)c1ccc2c(c1)N(Cc1ccccc1)CCS2 | . | 18.4 | . | . | . | .
CC(C)(C)n1nnnc1C(c1cccc(C#N)c1)N1CCN2CCCC2C1 (stereo unspecified) | . | . | . | . | . | .
CC1(C)C(=O)OC(c2ccccc2)C(C)(C)C1=O (stereo unspecified) | . | . | . | 31.5 | . | .
Cc1ccc(S(=O)(=O)Oc2ccc(/C=C(/NC(=O)c3ccccc3)C(=O)Nc3ccccc3)cc2)cc1 | . | . | . | . | . | 28.1
CCn1c2c(c(=N)c3c1CCC3)CCC2 | . | . | . | 31.7 | . | .
CCCCc1nnc(NC(=O)c2oc3ccc(OC)cc3c2C)s1 | . | 19.3 | . | . | . | .
CCOc1ncccc1C(=O)Nc1ccc2c(C)cc(=O)oc2c1 | . | 21.9 | . | . | . | .
Cc1c(C(C)C)c(=O)n(-c2ccc(S(=O)(=O)NC3CCCCC3)cc2)n1C | . | . | . | 30.3 | . | .
O=C(Cc1ccc(Cl)cc1Cl)Nc1ccncc1 | . | . | . | . | . | .
O=P(OCC1CCCO1)(OCC1CCCO1)OCC1CCCO1 (stereo unspecified) | . | . | . | . | . | .
CCOc1ccc(NC(=O)CN(C)C(=O)CC(NC(=O)c2ccccc2)c2ccccc2)cc1OCC (stereo unspecified) | . | . | . | . | . | .
CN(C)CCCNc1oc(/C=C/c2ccccc2)nc1C#N | . | 32 | . | . | . | .
O=c1cc2c(nn1Cc1ccc(Cl)cc1)-c1ccccc1CC2 | . | 30 | . | . | . | .
CSc1ccccc1NC(=O)CCc1ccccc1 | 22 | . | . | . | . | .
CN1CCN(C(=O)/C=C/c2cn(-c3ccccc3)nc2-c2ccc3c(c2)OCCO3)CC1 | . | 19 | . | . | . | .
O=c1c(/C=C(\O)c2ccccc2)nc2ccccc2n1-c1ccccc1 | . | . | . | . | . | 38.6
COc1cccc(CCC2C(=O)CCCC2=O)c1 | . | . | . | . | . | .
COc1ccccc1N1CCNC(C)C1=O (stereo unspecified) | 14.4 | . | . | . | . | .
